Data set [1] concerns Rattus norvegicus. The experiment in a line: Anticonvulsant activity against subcutaneous metrazole-induced seizures in albino Sprague-Dawley rat at 300 mg/kg, ip after 4 hrs. The class given is functional, organism-based. The arrangement: dose 300 mg/kg.
The nature of data set [2]: Neurological toxicity in ip dosed albino CF1 mouse assessed as neurological impairment by rotarod test. The class given is organism-based. The settings on record: in vivo. The essentials:
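Neurological impairment was measured with the rotorod test in mice dosed intraperitoneally. The median dose (TD50, mg/kg) was determined only for compounds with significant MES activity.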

For data set [3], the system named is Mus musculus. As to the kind of experiment: Anticonvulsant activity in ip dosed albino CF1 mouse seizure model assessed as protection against hind limb extension by MES test. The settings on record: albino CF1, Hindlimb. The format is functional. In a few lines:
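Maximal electroshock seizure test run by the NINDS ASP (Stables and Kupferberg procedures). Compounds were given intraperitoneally to mice, and the ED50 for seizure protection is reported in mg/kg.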

Data set [4] deals with Mus musculus. As to the kind of experiment: Anticonvulsant activity against subcutaneous metrazole-induced seizures in albino CF1 mouse at 300 mg/kg, ip after 0.5 hrs. The class given is functional, organism-based. Set-up: dose 300 mg/kg. In a few lines: (§1)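 Subcutaneous Metrazol seizure test under the NINDS ASP, using ip dosing to mice, typically at 300 mg/kg. Protection was assessed at 0.5 and 4 h.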

In data set [5] the test system is Rattus norvegicus. The experiment in a line: Anticonvulsant activity against subcutaneous metrazole-induced seizures in albino Sprague-Dawley rat at 300 mg/kg, ip after 0.5 hrs. The class given is functional, organism-based. Set-up: dose 300 mg/kg.
Data set [6] has as its system Mus musculus. As to the kind of experiment: Anticonvulsant activity against subcutaneous metrazole-induced seizures in albino CF1 mouse at 300 mg/kg, ip after 4 hrs. Set-up: dose 300 mg/kg. The class given is functional, organism-based. In a few lines:
as §1

The nature of data set [7]: Behavioral toxicity in po dosed albino Sprague-Dawley rat. The format is organism-based. Particulars: in vivo. The essentials:
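Behavioral toxicity was recorded as observed effects in rats after oral administration, within the NINDS ASP screen.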

For data set [8], the system named is Rattus norvegicus. The experiment in a line: Anticonvulsant activity in po dosed albino Sprague-Dawley rat seizure model assessed as protection against hind limb extension by MES test. The format is functional. The settings on record: Hindlimb. The essentials:
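MES seizure protection was tested in Sprague Dawley rats dosed orally, through the NINDS ASP. The ED50 is expressed in mg/kg.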

Activity calls are given as the source filed them. No cut-off for these calls is given here.

For orientation: TD50 means the dose at which the toxic effect under study appears in half of the subjects. One may read the ED50 as the dose at which the effect has come halfway, by size or by number of responders.

As to `CC#Cc1ccc(CNC(=O)[C@@H](COC)NC(C)=O)cc1`, the result with Rattus norvegicus [1], in the data set on Mus musculus [4], in the data set with Rattus norvegicus [5] and in the data set on Mus musculus [6] was inactive. The TD50 in data set [2] was found to be 30 mg/kg. For the same molecule, the median effective dose (ED50) with Mus musculus [3] amounted to 10 mg/kg.
`COC[C@@H](NC(C)=O)C(=O)NCc1ccc(CN)cc1.Cl`: the outcome in the data set on Rattus norvegicus [1], with Mus musculus [4], with Rattus norvegicus [5] and in the data set with Mus musculus [6] was inactive. The TD50 in data set [2] is more than 300 mg/kg. Also, the ED50 in the data set with Mus musculus [3] was more than 300 mg/kg.
For `COC[C@@H](NC(C)=O)C(=O)NCc1ccc(C(C)(C)C)cc1`, the result with Rattus norvegicus [1], in the data set on Mus musculus [4], in the data set on Rattus norvegicus [5] and with Mus musculus [6] was inactive. For the same molecule, the values for the TD50 in data set [2] and in data set [7] were 100 mg/kg and more than 30 mg/kg, respectively. Further, the ED50 was 100 mg/kg in the data set on Mus musculus [3] and more than 30 mg/kg in the data set with Rattus norvegicus [8].
Turning to `COC[C@H](NC(C)=O)C(=O)NCc1ccc(C#C[Si](C)(C)C)cc1`, the result in the data set with Rattus norvegicus [1], in the data set with Mus musculus [4], in the data set on Rattus norvegicus [5] and with Mus musculus [6] was inactive. Besides, the TD50 in data set [2] was 100 mg/kg; in data set [7] it was more than 30 mg/kg. The 50% effective dose (ED50) was 30 mg/kg with Mus musculus [3] and more than 30 mg/kg in the data set with Rattus norvegicus [8].
Consider `COC[C@@H](NC(C)=O)C(=O)NCc1ccc(NC(=O)C(F)(F)F)cc1`, for which the outcome with Rattus norvegicus [1], in the data set with Mus musculus [4], in the data set on Rattus norvegicus [5] and in the data set on Mus musculus [6] was inactive. Also, the TD50 was 100 mg/kg in data set [2] and more than 30 mg/kg in data set [7]. In addition, the 50% effective dose (ED50) is more than 300 mg/kg with Mus musculus [3] and more than 30 mg/kg in the data set with Rattus norvegicus [8].
Regarding `COC[C@@H](NC(C)=O)C(=O)NCc1ccc(S(N)(=O)=O)cc1`, the result in the data set with Rattus norvegicus [1], in the data set with Mus musculus [4], in the data set with Rattus norvegicus [5] and with Mus musculus [6] was inactive. Also, in data set [2], the TD50 was more than 300 mg/kg. Also, the ED50 in the data set on Mus musculus [3] was more than 300 mg/kg.
As for `COC[C@H](NC(C)=O)C(=O)NCc1ccc(C=O)cc1`, the result in the data set on Rattus norvegicus [1], in the data set with Mus musculus [4], with Rattus norvegicus [5] and with Mus musculus [6] was inactive. The TD50 in data set [2] is more than 300 mg/kg. In the data set on Mus musculus [3], the median effective dose (ED50) was more than 300 mg/kg.
With `COC[C@@H](NC(C)=O)C(=O)NCc1ccc(CNC(=O)OC(C)(C)C)cc1`, the outcome in the data set on Rattus norvegicus [1], with Mus musculus [4], in the data set with Rattus norvegicus [5] and in the data set on Mus musculus [6] was inactive. Also, the TD50 in data set [2] is more than 300 mg/kg. In addition, the median effective dose (ED50) with Mus musculus [3] is more than 300 mg/kg.
Consider `COC[C@@H](NC(C)=O)C(=O)NCc1ccc(Cl)cc1Cl`, for which, in the data set on Mus musculus [3], the ED50 was found to be 30 mg/kg.
Regarding `CCC1(c2ccccc2)C(=O)NC(=O)NC1=O`, the result with Rattus norvegicus [1], with Mus musculus [4], in the data set with Rattus norvegicus [5] and in the data set on Mus musculus [6] was inactive.
In the case of `COC[C@@H](NC(C)=O)C(=O)NCc1ccc(CCCO)cc1`, the result in the data set with Rattus norvegicus [1], in the data set on Mus musculus [4], with Rattus norvegicus [5] and in the data set on Mus musculus [6] was inactive. In addition, the TD50 in data set [2] was more than 300 mg/kg. The median effective dose (ED50) with Mus musculus [3] is more than 300 mg/kg.
Consider `C=Cc1ccc(CNC(=O)[C@H](COC)NC(C)=O)cc1`, for which the result with Rattus norvegicus [1], in the data set with Mus musculus [4], in the data set on Rattus norvegicus [5] and in the data set on Mus musculus [6] was inactive. Besides, in data set [2], the TD50 is more than 300 mg/kg. Moreover, the ED50 in the data set on Mus musculus [3] came to 100 mg/kg.
`COC[C@H](NC(C)=O)C(=O)NCc1ccccc1`: the result with Rattus norvegicus [1], with Mus musculus [4], in the data set with Rattus norvegicus [5] and in the data set with Mus musculus [6] was inactive. In addition, the TD50 is more than 300 mg/kg in data set [2] and more than 30 mg/kg in data set [7].
Take `COC[C@@H](NC(C)=O)C(=O)NCc1ccc(C(=O)OC)cc1`: the result in the data set with Rattus norvegicus [1], in the data set with Mus musculus [4], with Rattus norvegicus [5] and in the data set with Mus musculus [6] was inactive. In addition, in data set [2], the TD50 was more than 300 mg/kg. Further, the ED50 in the data set on Mus musculus [3] worked out at 100 mg/kg.
As to `CCc1ccc(CNC(=O)[C@H](COC)NC(C)=O)cc1`, the outcome with Rattus norvegicus [1], in the data set on Mus musculus [4], with Rattus norvegicus [5] and with Mus musculus [6] was inactive. The TD50 is 100 mg/kg in data set [2] and more than 30 mg/kg in data set [7]. For the same molecule, the results for the ED50 in the data set on Mus musculus [3] and with Rattus norvegicus [8] were 100 mg/kg and more than 30 mg/kg, respectively.
On to `COC[C@H](NC(C)=O)C(=O)NCc1ccc(N=[N+]=[N-])cc1`, for which the outcome in the data set with Rattus norvegicus [1], with Mus musculus [4], in the data set on Rattus norvegicus [5] and in the data set on Mus musculus [6] was inactive. Moreover, the TD50 in data set [2] is more than 300 mg/kg; in data set [7] it was more than 30 mg/kg. For the same molecule, the median effective dose (ED50) in the data set on Mus musculus [3] amounted to 100 mg/kg.
For `COC[C@@H](NC(C)=O)C(=O)NCc1ccc(C#CC(C)(C)C)cc1`, the result in the data set on Rattus norvegicus [1], in the data set with Mus musculus [4], in the data set with Rattus norvegicus [5] and in the data set with Mus musculus [6] was inactive. Besides, the TD50 in data set [2] amounted to 30 mg/kg. Further, the ED50 in the data set on Mus musculus [3] is more than 300 mg/kg.
`COC[C@H](NC(C)=O)C(=O)NCc1ccc(I)cc1`: the result in the data set with Rattus norvegicus [1], in the data set on Mus musculus [4], in the data set with Rattus norvegicus [5] and with Mus musculus [6] was inactive. Moreover, the TD50 in data set [2] is more than 300 mg/kg; in data set [7] it was more than 30 mg/kg. For the same molecule, the values for the median effective dose (ED50) with Mus musculus [3] and in the data set on Rattus norvegicus [8] were 100 mg/kg and more than 30 mg/kg, respectively.
For the molecule `C#Cc1ccc(CNC(=O)[C@H](COC)NC(C)=O)cc1`, the outcome with Rattus norvegicus [1], in the data set on Mus musculus [4], in the data set with Rattus norvegicus [5] and in the data set on Mus musculus [6] was inactive. In addition, the TD50 in data set [2] was more than 300 mg/kg. In the data set on Mus musculus [3], the ED50 was more than 300 mg/kg.
Regarding `COC[C@@H](NC(C)=O)C(=O)NCc1ccc(C(=O)O)cc1`, the outcome in the data set on Rattus norvegicus [1], in the data set on Mus musculus [4], with Rattus norvegicus [5] and in the data set with Mus musculus [6] was inactive. Further, in data set [2], the TD50 was more than 300 mg/kg. For the same molecule, in the data set with Mus musculus [3], the ED50 was more than 300 mg/kg.
Take `COC[C@@H](NC(C)=O)C(=O)NCc1ccc([N+](=O)[O-])cc1`: in the data set on Mus musculus [3], the 50% effective dose (ED50) turned out to be 100 mg/kg.
As to `COC[C@@H](NC(C)=O)C(=O)NCc1ccc(C(C)C)cc1`, the result in the data set with Rattus norvegicus [1], in the data set on Mus musculus [4], with Rattus norvegicus [5] and in the data set with Mus musculus [6] was inactive. The TD50 in data set [2] was 100 mg/kg; in data set [7], more than 30 mg/kg. For the same molecule, the 50% effective dose (ED50) is 10 mg/kg in the data set with Mus musculus [3] and more than 30 mg/kg with Rattus norvegicus [8].
On to `COC[C@@H](NC(C)=O)C(=O)NCc1ccc(C=O)cc1`, for which the result with Rattus norvegicus [1], in the data set on Mus musculus [4], with Rattus norvegicus [5] and in the data set on Mus musculus [6] was inactive. In addition, the TD50 in data set [2] was more than 300 mg/kg. Also, in the data set with Mus musculus [3], the 50% effective dose (ED50) is more than 300 mg/kg.
As to `COC[C@@H](NC(C)=O)C(=O)NCc1ccc(N=C=S)cc1`, the ED50 in the data set on Mus musculus [3] came out at 24 mg/kg.
As to `COC[C@@H](NC(C)=O)C(=O)NCc1ccc(N)cc1`, the outcome in the data set on Rattus norvegicus [1], with Mus musculus [4], in the data set on Rattus norvegicus [5] and in the data set with Mus musculus [6] was inactive. Besides, in data set [2], the TD50 was more than 300 mg/kg. Further, the ED50 in the data set with Mus musculus [3] is more than 300 mg/kg.
For the molecule `COC[C@@H](NC(C)=O)C(=O)NCc1ccc(C#C[Si](C)(C)C)cc1`, the result with Rattus norvegicus [1], in the data set with Mus musculus [4], in the data set with Rattus norvegicus [5] and with Mus musculus [6] was inactive. Further, in data set [2], the TD50 came out at 3 mg/kg. Further, the median effective dose (ED50) with Mus musculus [3] is more than 3 mg/kg.
Turning to `COC[C@H](NC(C)=O)C(=O)NCc1ccc(C#N)cc1`, the outcome with Rattus norvegicus [1], in the data set on Mus musculus [4], in the data set with Rattus norvegicus [5] and in the data set with Mus musculus [6] was inactive. Also, the TD50 in data set [2] was more than 300 mg/kg; in data set [7], more than 30 mg/kg. For the same molecule, the 50% effective dose (ED50) in the data set with Mus musculus [3] was 100 mg/kg; with Rattus norvegicus [8], more than 30 mg/kg.
As for `COC[C@@H](NC(C)=O)C(=O)NCc1cccc(OC(F)(F)F)c1`, the outcome in the data set with Rattus norvegicus [1], in the data set on Mus musculus [4], in the data set on Rattus norvegicus [5] and with Mus musculus [6] was inactive. Further, in data set [2], the TD50 was determined as 30 mg/kg. In addition, in the data set with Mus musculus [3], the ED50 worked out at 10 mg/kg.

For the origin of these results see ChEMBL document CHEMBL1156809, “Synthesis and anticonvulsant activities of (R)-N-(4'-substituted)benzyl 2-acetamido-3-methoxypropionamides” (J Med Chem, 2010).
